In ChEMBL document CHEMBL2321834 (J Med Chem, 2013):
Active and inactive are the calls of the source. The calls are words filed in the database; no cut-off is given here.

How the values were obtained:
[1] = target: 11-beta-hydroxysteroid dehydrogenase 1 (Homo sapiens, UniProt P28845); assay: Inhibition of human recombinant 11beta-HSD1 expressed in HEK293 cell using [1,2-3H]Cortisone as substrate at 2 uM after 10 mins by scintillation counting analysis; type: cell-based
Procedure, shortened: (§1)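 Recombinant human 11β-HSD1 or 11β-HSD2 stably transfected in HEK-293 cells, following a previously described procedure.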

[2] = target: T1, Aldo-keto reductase family 1 member C3 (Homo sapiens) (UniProt P42330); assay: Inhibition of human recombinant 17beta-HSD5 expressed in Escherichia coli using [1,2,6,7-3H]A-dione as substrate at 1 uM by scintillation counting analysis
T1 sequence (whole entry): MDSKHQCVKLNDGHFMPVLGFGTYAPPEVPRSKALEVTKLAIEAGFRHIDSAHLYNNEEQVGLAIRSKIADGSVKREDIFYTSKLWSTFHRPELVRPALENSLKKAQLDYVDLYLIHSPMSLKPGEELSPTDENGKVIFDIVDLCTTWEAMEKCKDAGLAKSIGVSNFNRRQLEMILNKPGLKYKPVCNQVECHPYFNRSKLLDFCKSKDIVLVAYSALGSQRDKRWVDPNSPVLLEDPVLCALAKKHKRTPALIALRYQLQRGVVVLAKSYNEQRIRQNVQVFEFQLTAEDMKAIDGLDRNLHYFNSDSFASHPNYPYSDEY

[3] = system: MDA-MB-231; assay: Cytotoxicity against human MDA-MB-231 cells at 50 uM after 3 hrs by MTT assay; type: cell-based; settings: mda-mb-231, 3 h
Procedure, shortened: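 MTT conversion read-out, following Denisot et al. Tested at 2.5, 10 and 50 µM with 3 h incubation.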

[4] = target: T2, 11-beta-hydroxysteroid dehydrogenase type 2 (Homo sapiens) (UniProt P80365); assay: Inhibition of human recombinant 11beta-HSD2 expressed in HEK293 cell using [1,2,6,7-3H]cortisol as substrate at 2 uM after 10 mins by scintillation counting analysis; type: cell-based; procedure, shortened: as §1
T2 sequence (whole entry): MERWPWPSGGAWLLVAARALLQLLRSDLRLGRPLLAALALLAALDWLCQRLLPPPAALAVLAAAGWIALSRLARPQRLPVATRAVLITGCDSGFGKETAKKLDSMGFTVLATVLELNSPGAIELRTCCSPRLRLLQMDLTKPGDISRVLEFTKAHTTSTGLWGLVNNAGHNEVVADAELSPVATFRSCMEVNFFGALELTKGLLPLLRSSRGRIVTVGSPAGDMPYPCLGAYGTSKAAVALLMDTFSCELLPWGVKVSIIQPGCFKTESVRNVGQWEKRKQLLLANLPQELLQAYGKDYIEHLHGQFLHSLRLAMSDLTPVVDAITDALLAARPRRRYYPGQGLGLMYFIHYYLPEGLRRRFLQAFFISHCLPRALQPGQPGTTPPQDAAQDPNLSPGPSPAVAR

[5] = target: T3, Peroxisomal multifunctional enzyme type 2 (Homo sapiens) (UniProt P51659); assay: Inhibition of human recombinant 17beta-HSD4 SDR domain expressed in Escherichia coli using [6,7-3H]E2 as substrate at 1 uM by scintillation counting analysis
T3 sequence (whole entry): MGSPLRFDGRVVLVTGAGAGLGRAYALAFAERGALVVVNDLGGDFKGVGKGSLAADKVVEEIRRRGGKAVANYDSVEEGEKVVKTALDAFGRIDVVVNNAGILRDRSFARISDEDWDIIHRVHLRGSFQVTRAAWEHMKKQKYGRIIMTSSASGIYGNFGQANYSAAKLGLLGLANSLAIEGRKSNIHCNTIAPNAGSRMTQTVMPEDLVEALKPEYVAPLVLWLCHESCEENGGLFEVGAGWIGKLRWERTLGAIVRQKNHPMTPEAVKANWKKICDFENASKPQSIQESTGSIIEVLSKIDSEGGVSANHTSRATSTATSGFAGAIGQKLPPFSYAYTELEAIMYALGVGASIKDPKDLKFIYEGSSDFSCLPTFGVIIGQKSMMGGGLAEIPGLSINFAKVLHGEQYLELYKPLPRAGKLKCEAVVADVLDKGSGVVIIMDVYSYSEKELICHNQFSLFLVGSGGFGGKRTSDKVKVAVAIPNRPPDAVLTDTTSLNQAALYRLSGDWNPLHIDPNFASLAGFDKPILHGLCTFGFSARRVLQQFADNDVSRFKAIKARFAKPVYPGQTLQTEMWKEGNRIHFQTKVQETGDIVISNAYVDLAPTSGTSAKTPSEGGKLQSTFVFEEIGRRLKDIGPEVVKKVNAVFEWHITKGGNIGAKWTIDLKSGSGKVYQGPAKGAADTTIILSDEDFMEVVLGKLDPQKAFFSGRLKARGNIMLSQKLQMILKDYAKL

[6] = target: T4, 17-beta-hydroxysteroid dehydrogenase type 1 (Homo sapiens) (UniProt P14061); settings: at 1 µM;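 further: enzyme source was human placental cytosol with tritiated estrone as substrate, 10 min reaction, conversion quantified by HPLC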
T4 sequence (whole entry): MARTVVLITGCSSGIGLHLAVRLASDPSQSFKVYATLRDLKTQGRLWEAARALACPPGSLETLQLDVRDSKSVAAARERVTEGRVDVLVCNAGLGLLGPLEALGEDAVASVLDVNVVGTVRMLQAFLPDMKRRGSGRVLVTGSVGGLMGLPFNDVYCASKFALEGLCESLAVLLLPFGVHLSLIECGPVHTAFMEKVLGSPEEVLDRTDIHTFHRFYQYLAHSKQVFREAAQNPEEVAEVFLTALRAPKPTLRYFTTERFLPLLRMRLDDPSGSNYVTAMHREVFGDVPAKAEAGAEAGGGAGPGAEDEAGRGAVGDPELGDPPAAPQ

[7] = target: T5, Estradiol 17-beta-dehydrogenase 2 (Rattus norvegicus) (UniProt Q62730); assay: Inhibition of 17beta-HSD2 in rat liver microsomal fraction assessed as inhibition of [3H]E2 conversion to E1 at 1 uM by scintillation counting analysis; type: microsomes
T5 sequence (whole entry): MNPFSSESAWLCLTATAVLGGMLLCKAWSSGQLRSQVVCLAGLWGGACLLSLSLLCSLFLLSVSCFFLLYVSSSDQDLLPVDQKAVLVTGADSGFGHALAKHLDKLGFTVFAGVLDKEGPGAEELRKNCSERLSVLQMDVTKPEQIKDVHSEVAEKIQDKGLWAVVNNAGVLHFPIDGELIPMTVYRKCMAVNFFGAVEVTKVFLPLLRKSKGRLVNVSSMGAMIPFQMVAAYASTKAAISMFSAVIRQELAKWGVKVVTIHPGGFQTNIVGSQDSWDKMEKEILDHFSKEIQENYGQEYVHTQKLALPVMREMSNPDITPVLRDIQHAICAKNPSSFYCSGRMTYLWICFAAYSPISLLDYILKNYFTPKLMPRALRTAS
Procedure, shortened: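 Cell-free assay measuring percent inhibition of the E2-to-E1 transformation. Enzyme source was the microsomal fraction of rat or mouse liver, or of Callithrix jacchus placenta for the marmoset.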

11-beta-hydroxysteroid dehydrogenase 1, sequence (P28845 whole entry, looked up): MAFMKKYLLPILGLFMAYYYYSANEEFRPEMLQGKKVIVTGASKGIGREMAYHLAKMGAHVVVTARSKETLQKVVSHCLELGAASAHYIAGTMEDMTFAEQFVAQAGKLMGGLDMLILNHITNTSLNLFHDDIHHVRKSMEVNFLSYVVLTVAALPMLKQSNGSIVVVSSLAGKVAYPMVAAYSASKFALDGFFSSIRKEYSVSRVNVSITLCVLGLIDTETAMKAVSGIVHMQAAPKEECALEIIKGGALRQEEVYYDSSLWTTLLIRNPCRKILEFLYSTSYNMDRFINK

Compound	inhibition [1]	inhibition [2]	Activity [3]	inhibition [4]	inhibition [5]	inhibition [6]	inhibition [7]
COc1cccc(N(C)C(=O)c2ccc(-c3cccc(OC)c3F)s2)c1	9%	26%	Non-toxic	8%	inactive	17%	inactive
COc1cccc(-c2ccc(C(=O)N(C)Cc3cccc(O)c3)s2)c1F	68%	33%	Non-toxic	10%	inactive	< 10%	25%
